# ChEMBL document CHEMBL5247576, “Modulation of autophagy by the novel mitochondrial complex I inhibitor Authipyrin” (Bioorg Med Chem, 2019)
# Activity calls are given as the source filed them. The calls are words filed in the database; no cut-off is given here.
# What was measured:
# [1] = target: T1, Inactive tyrosine-protein kinase PEAK1 (Homo sapiens, UniProt Q9H792); assay: Inhibition of PEAK1 (unknown origin)
# Procedure, shortened: (§1)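 Follow-up on kinases showing more than 50% single-point inhibition. Each kinase was screened against decreasing compound concentrations, with a top concentration of 1 μM, to derive the IC50. Percent inhibition was also reported from this dose-response series.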
# [2] = target: Cyclin-dependent kinase 19 (Homo sapiens) (UniProt Q9BWU1); assay: Inhibition of GST-tagged human recombinant CDK11 (1 to 795 residues) expressed in baculovirus expression system at 1 uM relative to control
# Procedure, shortened: (§2)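 Single-point kinase profiling run at 1 μM compound against a full kinase panel. Values are percent inhibition of kinase activity.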
# MCF7 [3] = assay: Inhibition of mitochondrial complex II in human MCF7 cells expressing LC3 by Seahorse XF plasma membrane permeabilizer analysis; type: cell membranes
# Procedure, shortened: (§3)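 MCF7/LC3 cells were permeabilized with plasma membrane permeabilizer, then given DMSO, compound (1 μM) or a complex-specific control inhibitor together with that complex's substrates. Oligomycin and antimycin A injections followed. Oxygen consumption rate was read on a Seahorse XF analyzer. Data are mean ± SD, n = 3.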
# [4] = target: T2, Serine/threonine-protein kinase haspin (Homo sapiens, UniProt Q8TF76); assay: Inhibition of GST-tagged human recombinant haspin (471 to 798 residues) expressed in insect cells; procedure, shortened: as §1
# T2 sequence (Q8TF76 whole entry): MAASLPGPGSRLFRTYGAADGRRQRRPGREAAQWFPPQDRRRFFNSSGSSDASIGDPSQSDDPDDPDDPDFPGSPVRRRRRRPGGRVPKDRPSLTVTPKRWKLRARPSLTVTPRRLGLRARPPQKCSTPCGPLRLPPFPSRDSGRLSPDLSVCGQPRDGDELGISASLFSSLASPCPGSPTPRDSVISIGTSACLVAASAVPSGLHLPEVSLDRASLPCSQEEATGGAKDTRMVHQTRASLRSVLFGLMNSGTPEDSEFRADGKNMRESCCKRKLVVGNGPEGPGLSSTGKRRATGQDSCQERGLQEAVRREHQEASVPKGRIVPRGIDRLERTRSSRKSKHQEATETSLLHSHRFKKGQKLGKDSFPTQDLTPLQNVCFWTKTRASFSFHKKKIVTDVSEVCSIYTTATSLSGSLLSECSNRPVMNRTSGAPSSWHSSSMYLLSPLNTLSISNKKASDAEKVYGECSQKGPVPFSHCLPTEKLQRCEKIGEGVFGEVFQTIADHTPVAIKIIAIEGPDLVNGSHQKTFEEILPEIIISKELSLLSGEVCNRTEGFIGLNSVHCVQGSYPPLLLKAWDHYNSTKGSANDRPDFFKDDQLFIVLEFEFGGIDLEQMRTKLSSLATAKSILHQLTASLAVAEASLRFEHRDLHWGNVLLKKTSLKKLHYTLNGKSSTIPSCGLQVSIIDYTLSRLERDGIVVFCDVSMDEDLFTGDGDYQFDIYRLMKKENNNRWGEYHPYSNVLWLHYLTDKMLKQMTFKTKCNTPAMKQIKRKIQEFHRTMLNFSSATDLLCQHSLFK
# [5] = Inhibition of rapamycin-induced autophagy in human MCF7 cells expressing eGFP-tagged LC3 incubated for 3 hrs in presence of chloroquine by Hoechst staining based fluorescence microscopic analysis; type: functional, cell-based
# [6] = target: T3, Serine/threonine-protein kinase haspin (Homo sapiens) (UniProt Q8TF76); assay: Inhibition of GST-tagged human recombinant haspin (471 to 798 residues) expressed in insect cells relative to control; settings: concentration not given here; procedure, shortened: as §1
# T3 sequence (whole entry): T2 sequence (Q8TF76 whole entry)
# HeLa = assay: Inhibition of starvation-induced autophagy in human HeLa cells assessed as reduction of LC3-II lipidation at 1 uM in presence of chloroquine by immunoblotting analysis; type: functional, cell-based
# Procedure, shortened: (§4)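 Cells were starved in EBSS for the indicated times, with or without chloroquine (50 μM) and compound (1 μM). Cells were then lysed and LC3 lipidation was assessed by immunoblot. n = 3.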
# [7] = target: T1, Inactive tyrosine-protein kinase PEAK1; assay: Inhibition of PEAK1 (unknown origin) at 1 uM relative to control; procedure, shortened: as §2
# [8] = test system: T4, Discoidin domain-containing receptor 2 (Homo sapiens), Q16832 [N456S]; assay: Inhibition of GST/His-tagged human recombinant DDR2 N456S mutant (422 to 855 residues) expressed in baculovirus expression system at 1 uM relative to control
# T4 sequence (whole entry): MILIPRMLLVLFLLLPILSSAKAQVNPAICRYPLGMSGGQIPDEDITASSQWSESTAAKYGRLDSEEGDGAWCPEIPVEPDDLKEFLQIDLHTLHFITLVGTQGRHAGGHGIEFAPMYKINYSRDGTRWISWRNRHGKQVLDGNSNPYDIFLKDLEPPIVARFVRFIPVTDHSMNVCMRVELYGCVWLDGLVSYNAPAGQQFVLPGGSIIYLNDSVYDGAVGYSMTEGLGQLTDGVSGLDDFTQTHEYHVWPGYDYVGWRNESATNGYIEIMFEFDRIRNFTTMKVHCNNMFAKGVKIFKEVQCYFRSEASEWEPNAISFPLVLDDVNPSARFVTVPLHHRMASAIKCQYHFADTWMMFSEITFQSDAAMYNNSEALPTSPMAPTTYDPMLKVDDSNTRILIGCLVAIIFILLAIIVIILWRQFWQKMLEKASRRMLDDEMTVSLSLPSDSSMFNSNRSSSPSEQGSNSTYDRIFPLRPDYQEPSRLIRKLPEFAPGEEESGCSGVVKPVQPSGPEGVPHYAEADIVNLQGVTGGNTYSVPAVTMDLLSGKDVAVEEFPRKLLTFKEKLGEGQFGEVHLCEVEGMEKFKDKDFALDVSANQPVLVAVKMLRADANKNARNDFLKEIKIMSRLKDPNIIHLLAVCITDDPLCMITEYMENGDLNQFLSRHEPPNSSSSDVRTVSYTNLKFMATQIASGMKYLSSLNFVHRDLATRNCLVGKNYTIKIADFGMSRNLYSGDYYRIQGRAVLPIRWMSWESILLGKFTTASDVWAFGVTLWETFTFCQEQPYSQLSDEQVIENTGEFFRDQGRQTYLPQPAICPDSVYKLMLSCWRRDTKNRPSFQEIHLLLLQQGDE
# Procedure, shortened: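 Single-point kinase panel (SelectScreen) run with the compound at 1 μM. Activity is reported as percent inhibition.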
# HEK-293T = assay: Inhibition of starvation-induced autophagy in human HEK293T cells assessed as reduction of LC3-II lipidation at 1 uM in presence of chloroquine by immunoblotting analysis; type: functional, cell-based; procedure, shortened: as §4
# MCF7 [9] = assay: Inhibition of mitochondrial complex IV in human MCF7 cells expressing LC3 by Seahorse XF plasma membrane permeabilizer analysis; type: cell membranes; procedure, shortened: as §3
# [10] = target: T3, Serine/threonine-protein kinase haspin (Homo sapiens); assay: Inhibition of GST-tagged human recombinant haspin (471 to 798 residues) expressed in insect cells at 1 uM relative to control; procedure, shortened: as §2
# MCF7 [11] = assay: Inhibition of starvation-induced autophagy in human MCF7 cells assessed as reduction of LC3-II lipidation at 1 uM in presence of chloroquine by immunoblotting analysis; type: functional, cell-based; procedure, shortened: as §4
# [12] = target: T1, Inactive tyrosine-protein kinase PEAK1; assay: Inhibition of PEAK1 (unknown origin) relative to control; settings: concentration not given here; procedure, shortened: as §1
# [13] = test system: T4, Discoidin domain-containing receptor 2 (Homo sapiens), Q16832 [N456S]; assay: Inhibition of GST/His-tagged human recombinant DDR2 N456S mutant (422 to 855 residues) expressed in baculovirus expression system relative to control; settings: concentration not given here
# MCF7 [14] = assay: Inhibition of mitochondrial complex I in human MCF7 cells expressing LC3 by Seahorse XF plasma membrane permeabilizer analysis; type: cell membranes; procedure, shortened: as §3
# Bos taurus = species: Bos taurus; assay: Inhibition of NADH-Coenyme Q reductase in bovine heart mitochondria; settings: dose 0.3-10 µM
# Procedure, shortened: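 Isolated bovine heart mitochondria were assayed for NADH-coenzyme Q reductase activity across a dose range of compound. Rotenone served as the control inhibitor. Data are mean ± SD, n = 2.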
# [15] = target: Discoidin domain-containing receptor 2 (Homo sapiens, UniProt Q16832, N456S); assay: Inhibition of GST/His-tagged human recombinant DDR2 N456S mutant (422 to 855 residues) expressed in baculovirus expression system
# Procedure, shortened: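 Kinase profiling panel (SelectScreen). The kinase was tested against decreasing concentrations of the compound, starting at a highest concentration of 1 μM, and IC50 was derived from the dose-response.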
# [16] = target: Cyclin-dependent kinase 19 (Homo sapiens) (UniProt Q9BWU1); assay: Inhibition of GST-tagged human recombinant CDK11 (1 to 795 residues) expressed in baculovirus expression system relative to control; settings: concentration not given here; procedure, shortened: as §1
# [17] = Inhibition of starvation-induced autophagy in human MCF7 cells expressing eGFP-tagged LC3 incubated for 3 hrs in presence of chloroquine by automated fluorescence microscopy
# T1 sequence (Q9H792 whole entry): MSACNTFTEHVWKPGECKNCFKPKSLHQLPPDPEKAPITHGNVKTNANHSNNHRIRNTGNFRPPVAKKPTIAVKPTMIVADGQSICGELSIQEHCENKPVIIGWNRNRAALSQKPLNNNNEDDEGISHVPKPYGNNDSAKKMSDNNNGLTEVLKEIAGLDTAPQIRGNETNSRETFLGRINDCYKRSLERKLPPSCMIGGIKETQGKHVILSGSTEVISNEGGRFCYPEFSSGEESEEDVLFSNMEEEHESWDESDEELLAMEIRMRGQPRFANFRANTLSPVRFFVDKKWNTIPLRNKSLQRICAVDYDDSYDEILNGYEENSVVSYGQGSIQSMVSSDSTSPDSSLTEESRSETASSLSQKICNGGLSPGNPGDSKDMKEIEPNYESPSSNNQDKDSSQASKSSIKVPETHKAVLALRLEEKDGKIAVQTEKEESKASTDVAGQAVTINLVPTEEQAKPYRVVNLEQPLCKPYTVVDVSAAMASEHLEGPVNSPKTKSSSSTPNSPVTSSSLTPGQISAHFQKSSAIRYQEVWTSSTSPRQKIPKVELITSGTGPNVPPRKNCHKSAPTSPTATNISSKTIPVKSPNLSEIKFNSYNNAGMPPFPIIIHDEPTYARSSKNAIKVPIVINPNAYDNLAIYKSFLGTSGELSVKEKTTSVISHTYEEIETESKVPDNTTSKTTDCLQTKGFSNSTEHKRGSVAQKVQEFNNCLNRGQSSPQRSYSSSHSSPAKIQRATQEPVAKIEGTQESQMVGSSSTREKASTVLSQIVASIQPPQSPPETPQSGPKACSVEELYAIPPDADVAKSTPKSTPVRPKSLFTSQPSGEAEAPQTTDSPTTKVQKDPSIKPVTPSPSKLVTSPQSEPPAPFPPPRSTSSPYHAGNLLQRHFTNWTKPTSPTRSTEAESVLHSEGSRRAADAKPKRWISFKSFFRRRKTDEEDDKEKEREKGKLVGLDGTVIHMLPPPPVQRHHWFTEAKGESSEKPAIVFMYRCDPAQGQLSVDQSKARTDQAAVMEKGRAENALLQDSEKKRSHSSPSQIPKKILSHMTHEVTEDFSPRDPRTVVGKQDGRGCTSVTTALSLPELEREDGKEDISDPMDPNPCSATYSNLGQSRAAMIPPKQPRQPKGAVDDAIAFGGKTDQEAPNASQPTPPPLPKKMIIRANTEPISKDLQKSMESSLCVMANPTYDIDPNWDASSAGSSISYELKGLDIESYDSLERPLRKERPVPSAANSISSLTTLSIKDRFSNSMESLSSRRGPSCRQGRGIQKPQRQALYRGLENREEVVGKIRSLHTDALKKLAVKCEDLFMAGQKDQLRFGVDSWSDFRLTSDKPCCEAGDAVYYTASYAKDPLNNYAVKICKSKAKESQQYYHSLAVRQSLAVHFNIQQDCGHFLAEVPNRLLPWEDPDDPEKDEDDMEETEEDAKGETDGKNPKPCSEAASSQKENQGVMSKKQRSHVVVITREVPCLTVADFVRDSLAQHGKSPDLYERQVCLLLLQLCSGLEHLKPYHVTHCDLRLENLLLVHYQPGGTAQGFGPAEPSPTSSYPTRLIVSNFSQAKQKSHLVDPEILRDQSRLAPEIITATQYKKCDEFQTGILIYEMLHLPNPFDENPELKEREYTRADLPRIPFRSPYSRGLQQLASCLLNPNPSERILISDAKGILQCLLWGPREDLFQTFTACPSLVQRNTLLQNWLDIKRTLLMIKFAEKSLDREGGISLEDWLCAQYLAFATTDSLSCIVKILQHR
# Chain of Cyclin-dependent kinase 19 (Homo sapiens) (Q9BWU1 whole entry, the tested form may be a part): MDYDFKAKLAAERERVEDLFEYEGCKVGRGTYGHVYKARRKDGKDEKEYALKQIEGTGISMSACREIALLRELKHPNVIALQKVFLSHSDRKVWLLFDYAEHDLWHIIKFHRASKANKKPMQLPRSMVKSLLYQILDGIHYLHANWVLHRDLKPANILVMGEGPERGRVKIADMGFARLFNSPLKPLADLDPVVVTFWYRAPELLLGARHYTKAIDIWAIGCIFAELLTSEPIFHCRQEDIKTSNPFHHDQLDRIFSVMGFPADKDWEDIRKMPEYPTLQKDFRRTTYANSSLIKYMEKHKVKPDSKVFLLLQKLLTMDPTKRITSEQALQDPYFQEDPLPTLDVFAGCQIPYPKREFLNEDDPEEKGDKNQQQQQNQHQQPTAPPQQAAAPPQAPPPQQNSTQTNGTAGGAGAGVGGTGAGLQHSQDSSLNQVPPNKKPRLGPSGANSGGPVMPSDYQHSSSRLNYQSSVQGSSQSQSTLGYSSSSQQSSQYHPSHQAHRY
smiles,measurement,setting,value
O=C(c1ccc2c(c1)OCCO2)C1CCN(c2ncnc3sccc23)CC1,IC50,[1],620 nM
same,inhibition,[2],70%
same,inhibition,MCF7 [3],inactive
same,IC50,[4],> 1000 nM
same,IC50,[5],180 nM
same,inhibition,[6],33%
same,inhibition,HeLa,Active
same,inhibition,[7],83%
same,inhibition,[8],58%
same,inhibition,HEK-293T,Active
same,inhibition,MCF7 [9],inactive
same,inhibition,[10],51%
same,inhibition,MCF7 [11],Active
same,inhibition,[12],68%
same,inhibition,[13],38%
same,inhibition,MCF7 [14],Active
same,inhibition,Bos taurus,Dose-Dependent Effect
same,IC50,[15],> 1000 nM
same,inhibition,[16],47%
same,IC50,[17],20 nM
